Assay [1] deals with Mahlavu. The assay is described as follows: Cytotoxicity against human Mahlavu cells after 72 hrs by SRB assay. It counts as functional, cell-based. The conditions noted are these: Homo sapiens, Mahlavu, 72 h; read-out: IC50. The procedure, abridged:
(§1)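 SRB assay. Cells plated per well (HCT116 3000; Huh7, Hep3B, HepG2, MCF-7 2000; Mahlavu, FOCUS, SNU475 1000) and grown 24 h. Compounds came from 20 mM DMSO stocks and were tested in triplicate, 40 to 2,5 (or 2,5 to 0,03) per printed range, for 72 h. Cells fixed in 10% TCA, stained with 0.4% SRB, dye dissolved in 10 mM Tris, A515 read. IC50 derived after DMSO normalization.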

For assay [2], the system named is Mahlavu. The assay is described as follows: Cell cycle arrest in human Mahlavu cells assessed as accumulation of cells at G2/M phase at 1 uM after 24 hrs by propidium iodide staining-based flow cytometric analysis (reference value: 24.7%). It counts as functional.
Assay [3] concerns Mahlavu. The assay is described as follows: Cell cycle arrest in human Mahlavu cells assessed as accumulation of cells at G1 phase at 1 uM after 24 hrs by propidium iodide staining-based flow cytometric analysis (reference value: 33.8%). It counts as functional.
Assay [4] has as its target T1, Mitogen-activated protein kinase kinase kinase 5 (Homo sapiens) (UniProt Q99683).
T1 sequence (whole entry): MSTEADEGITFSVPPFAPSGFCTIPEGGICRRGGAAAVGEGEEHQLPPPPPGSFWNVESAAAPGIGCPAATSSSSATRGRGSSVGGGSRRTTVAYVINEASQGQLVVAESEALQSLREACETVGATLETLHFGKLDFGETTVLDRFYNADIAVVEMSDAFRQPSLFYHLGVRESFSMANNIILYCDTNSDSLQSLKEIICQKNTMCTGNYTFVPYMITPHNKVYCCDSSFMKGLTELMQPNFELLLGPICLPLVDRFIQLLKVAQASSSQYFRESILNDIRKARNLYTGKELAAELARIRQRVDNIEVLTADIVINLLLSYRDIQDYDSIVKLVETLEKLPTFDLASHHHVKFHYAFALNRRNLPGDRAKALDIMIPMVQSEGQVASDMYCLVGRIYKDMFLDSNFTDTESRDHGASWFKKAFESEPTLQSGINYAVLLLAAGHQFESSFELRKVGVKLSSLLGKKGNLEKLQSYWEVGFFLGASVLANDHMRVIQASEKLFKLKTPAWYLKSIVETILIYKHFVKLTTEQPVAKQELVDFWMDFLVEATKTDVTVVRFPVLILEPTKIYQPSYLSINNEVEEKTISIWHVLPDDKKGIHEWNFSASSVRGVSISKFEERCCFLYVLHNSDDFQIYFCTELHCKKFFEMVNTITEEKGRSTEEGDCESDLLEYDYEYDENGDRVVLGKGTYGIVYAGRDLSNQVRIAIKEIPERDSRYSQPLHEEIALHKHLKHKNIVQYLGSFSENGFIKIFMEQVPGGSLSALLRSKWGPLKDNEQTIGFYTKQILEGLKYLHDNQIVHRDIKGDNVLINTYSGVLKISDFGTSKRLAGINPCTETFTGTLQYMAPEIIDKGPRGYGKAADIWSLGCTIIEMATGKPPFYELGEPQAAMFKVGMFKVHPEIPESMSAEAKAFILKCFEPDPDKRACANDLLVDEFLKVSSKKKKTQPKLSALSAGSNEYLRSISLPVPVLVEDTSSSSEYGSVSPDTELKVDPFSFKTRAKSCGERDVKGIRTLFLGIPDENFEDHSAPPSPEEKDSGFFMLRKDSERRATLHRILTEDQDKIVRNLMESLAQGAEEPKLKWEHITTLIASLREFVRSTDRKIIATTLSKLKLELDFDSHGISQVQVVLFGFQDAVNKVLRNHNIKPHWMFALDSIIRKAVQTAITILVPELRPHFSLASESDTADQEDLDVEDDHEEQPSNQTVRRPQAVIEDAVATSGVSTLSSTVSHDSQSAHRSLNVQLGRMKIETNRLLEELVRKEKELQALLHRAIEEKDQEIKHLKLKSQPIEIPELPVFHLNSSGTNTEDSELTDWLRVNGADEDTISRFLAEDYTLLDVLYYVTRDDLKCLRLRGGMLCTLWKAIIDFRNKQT
Kind of assay: Inhibition of ASK1 Ser-966 phosphorylation in human Mahlavu cells at 1 uM after 24 to 72 hrs by Western blot analysis. It counts as cell-based.

The subject of assay [5] is Huh-7. The assay is described as follows: Induction of apoptosis in human HuH7 cells assessed as early apoptotic cells at 1 uM after 24 hrs by Annexin V-FITC/propidium iodide staining-based flow cytometric analysis (reference value: 0.17%). The format is functional.
The subject of assay [6] is Mahlavu. The assay is described as follows: Induction of apoptosis in human Mahlavu cells assessed as apoptotic body formation at 1 uM by Hoechst staining-based assay. It counts as functional, cell-based.
The subject of assay [7] is Mahlavu. Kind of assay: Cytotoxicity against human Mahlavu cells after 72 hrs by RTCA analysis. It counts as functional, cell-based. The gist of the method: (§2)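 xCELLigence impedance real-time growth assay. Huh7 (2000) or Mahlavu (1000) cells plated, treated after 24 h at log phase with a 2-fold dilution series (4 steps) from a top concentration of 1. Cell index recorded every 10 min for 24 h, then every 30 min. Growth inhibition normalized to DMSO; IC50 taken at 24, 48, 72 h.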

Assay [8] relates to Huh-7. Kind of assay: Induction of apoptosis in human HuH7 cells assessed as viable cells at 1 uM after 72 hrs by Annexin V-FITC/propidium iodide staining-based flow cytometric analysis (reference value: 97.20%). It counts as functional. The conditions noted are these: Huh-7, 72 h, read-out: Activity.
The subject of assay [9] is Mahlavu. Kind of assay: Down-regulation of CDK1 protein expression in human Mahlavu cells at 1 uM after 24 to 72 hrs by Western blot analysis. It counts as functional, cell-based.
The test system of assay [10] is Mahlavu. Kind of assay: Cell cycle arrest in human Mahlavu cells assessed as accumulation of cells at subG1 phase at 1 uM after 48 hrs by propidium iodide staining-based flow cytometric analysis (reference value: 22.6%). It counts as functional.
The test system of assay [11] is Mahlavu. The assay is described as follows: Induction of apoptosis in human Mahlavu cells assessed as viable cells at 1 uM after 72 hrs by Annexin V-FITC/propidium iodide staining-based flow cytometric analysis (reference value: 96.05%). The format is functional. The conditions noted are these: read-out: Activity.
Assay [12] has as its system Huh-7. Kind of assay: Cell cycle arrest in human HuH7 cells assessed as accumulation of cells at G2/M phase at 1 uM after 48 hrs by propidium iodide staining-based flow cytometric analysis (reference value: 33.5%). The format is functional.
The test system of assay [13] is Huh-7. The assay is described as follows: Cytotoxicity against human HuH7 cells after 24 hrs by RTCA analysis. The format is functional, cell-based. Particulars: Huh-7, 24 h. The procedure, abridged:
as §2

Assay [14] concerns HepG2. The assay is described as follows: Cytotoxicity against human HepG2 cells after 72 hrs by SRB assay. Particulars: Homo sapiens, HepG2, 72 h; read-out: IC50. The format is functional, cell-based. The procedure, abridged:
as §1

Assay [15] relates to Huh-7. The assay is described as follows: Cell cycle arrest in human HuH7 cells assessed as accumulation of cells at subG1 phase at 1 uM after 72 hrs by propidium iodide staining-based flow cytometric analysis (reference value: 4.7%). The format is functional.
The subject of assay [16] is Mahlavu. Kind of assay: Induction of apoptosis in human Mahlavu cells assessed as early apoptotic cells at 1 uM after 24 hrs by Annexin V-FITC/propidium iodide staining-based flow cytometric analysis (reference value: 0.09%). The format is functional.
Assay [17] has as its system MCF-12A. Kind of assay: Cytotoxicity against human MCF12A cells after 72 hrs by SRB assay. The format is cell-based. Particulars: Homo sapiens, MCF-12A, 72 h; read-out: IC50.
Assay [18] concerns HCT-116. The assay is described as follows: Cytotoxicity against human HCT116 cells after 72 hrs by SRB assay. Particulars: Homo sapiens, HCT-116, 72 h; read-out: IC50. It counts as functional, cell-based. The procedure, abridged: as §1

Results on two compounds are retold here after ChEMBL document CHEMBL4316592, “Synthesis of new derivatives of boehmeriasin A and their biological evaluation in liver cancer” (Eur J Med Chem, 2019).

The source made the active and inactive calls. The rule behind the calls is not given here.

Regarding `COc1ccc2c3c(c4cc(OC)c(OC)cc4c2c1)CN1CCCC[C@@H]1C3`, the IC50 in assay [1] amounted to 16 nM; in assay [7], 600 nM; in assay [13] it was 1400 nM; in assay [14], 60 nM; in assay [17] it was 70 nM; in [18], 700 nM. Further, the Activity in assay [2] came out at 23.7%; in assay [3], 43.8%; in assay [5], 0.07%; in assay [10] it was 28.3%; in [12] it was 24.4%; in assay [15], 57.5%. The Activity in assay [16] is 0.12%. In addition, the inhibition entry in [4] was “Active”. For the same compound, the result in [6] and in assay [9] was Active. The figures for the viability at 1 µM in [8] and in assay [11] were 83.4% and 85.3%, respectively.

Regarding `COc1ccc2c3c(c4cc(OC)c(OC)cc4c2c1)CN1CCCCC1C3O` (racemic), the IC50 was 10 nM in assay [1]; 10 nM in [7]; 800 nM in assay [13]; 2700 nM in assay [14]; under 2000 nM in assay [17]; under 1 nM in assay [18]. Besides, the Activity is reported as 32.4% in assay [2]; 36.8% in assay [3]; 0% in assay [5]; 20.4% in assay [10]; 18.1% in assay [12]; 62.9% in assay [15]. Moreover, the Activity in assay [16] is 0.04%. Moreover, the inhibition entry in assay [4] was “Active”. Moreover, the outcome in assay [6] and in [9] was Active. The figures for the viability at 1 µM in assay [8] and in assay [11] were 81.7% and 62.7%, respectively.
